Calls of active or inactive are those of the source. The rule behind the calls is not given here.
Tests used:
Candida parapsilosis [1] = test: Increase in ATP2 gene expression in Candida parapsilosis CLIB214 at 50 uM after 2 hrs by microarray based transcriptional profiling relative to control; format: functional
How it was run: (§1)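 Strain CLIB214 grown overnight in YPD at 30°C, diluted to A600 0.2 in fresh YPD at 30°C. After 4 h (A600 0.8), farnesol (40 mM methanol stock) added to 50 μM final, or an equal methanol volume as control; cells harvested 2 h later. RNA was accepted only with a 28S/18S ratio of 1.6–2.2. Cy3/Cy5-dCTP-labelled cDNA was made from 25 μg total RNA. Hybridisation was to duplicate-spotted 68-mer oligo arrays (3,849 genes) at 42°C for about 16 h. Six individual comparisons.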

Candida parapsilosis [2] = test: Increase in CGD gene ortholog accession number orf19.7353 expression in Candida parapsilosis CLIB214 at 50 uM after 2 hrs by microarray based transcriptional profiling relative to control; format: functional; how it was run: as §1
Candida parapsilosis [3] = test: Increase in CGD gene ortholog accession number orf19.6018 expression in Candida parapsilosis CLIB214 at 50 uM after 2 hrs by microarray based transcriptional profiling relative to control; format: functional; how it was run: as §1
Candida parapsilosis [4] = test: Increase in CGD gene ortholog accession number orf19.1368 expression in Candida parapsilosis CLIB214 at 50 uM after 2 hrs by microarray based transcriptional profiling relative to control; format: functional; how it was run: as §1
Candida parapsilosis [5] = test: Increase in PXP2 gene expression in Candida parapsilosis CLIB214 at 50 uM after 2 hrs by microarray based transcriptional profiling relative to control; format: functional
How it was run: (§2)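 Strain grown overnight in YPD at 30°C, diluted to A600 0.2 in YPD at 30°C; farnesol (40 mM methanol stock) added at 4 h (A600 0.8), final 50 μM; methanol-only control. Cells collected 2 h later for RNA. Labelled cDNA from 25 μg total RNA (Cy3/Cy5-dCTP) hybridized to 68-mer oligo arrays at 42°C ~16 h; six individual comparisons analysed statistically.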

Candida parapsilosis [6] = test: Decrease in STE23 gene expression in Candida parapsilosis CLIB214 at 50 uM after 2 hrs by microarray based transcriptional profiling relative to control; format: functional; how it was run: as §1
Candida parapsilosis [7] = test: Decrease in CGD gene ortholog accession number orf19.7118 expression in Candida parapsilosis CLIB214 at 50 uM after 2 hrs by microarray based transcriptional profiling relative to control; format: functional; how it was run: as §1
Candida parapsilosis [8] = test: Decrease in CGD gene ortholog accession number orf19.6687 expression in Candida parapsilosis CLIB214 at 50 uM after 2 hrs by microarray based transcriptional profiling relative to control; format: functional; how it was run: as §1
Candida parapsilosis [9] = test: Increase in GIR2 gene expression in Candida parapsilosis CLIB214 at 50 uM after 2 hrs by microarray based transcriptional profiling relative to control; format: functional; how it was run: as §2
Candida parapsilosis [10] = test: Increase in CGD gene ortholog accession number orf19.779 expression in Candida parapsilosis CLIB214 at 50 uM after 2 hrs by microarray based transcriptional profiling relative to control; format: functional; how it was run: as §1
Candida parapsilosis [11] = test: Antifungal activity against Candida parapsilosis CLIB214 assessed as growth inhibition at 100 uM added 4 hrs after […] growth; format: functional, organism-based
How it was run: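 C. parapsilosis CLIB214 grown overnight in YPD at 30°C, diluted to A600 0.2 in fresh YPD, grown 4 h (A600 0.8), then farnesol added at final 10, 20, 50 or 100 μM from a 40 mM methanol stock. Methanol-only controls. Growth followed by A600 or by cell counting with a particle counter.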

Candida parapsilosis [12] = test: Cell cycle arrest in Candida parapsilosis CLIB214 assessed as accumulation at G1 phase at 50 uM added 4 hrs after […] growth; format: functional, organism-based
How it was run: (§3)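 YPD culture diluted to A600 0.2 at 30°C. Farnesol added to 50 μM after 4 h. Budding cells scored by microscopy: unbudded as G1, small budded as S, large budded as G2/M. Compared with methanol controls.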

Candida parapsilosis [13] = test: Cell cycle arrest in Candida parapsilosis CLIB214 assessed as accumulation at S phase at 50 uM added 4 hrs after […] growth; format: functional, organism-based; how it was run: as §3
Candida parapsilosis [14] = test: Antifungal activity against Candida parapsilosis CLIB214 assessed as induction of cell death at 50 uM added 4 hrs after […] growth after 2 hrs by colony counting method; format: functional
How it was run: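 Type strain grown overnight in YPD at 30°C, diluted to A600 0.2 in YPD; farnesol (40 mM stock in methanol) added at a final 50 μM, with a methanol-only control. Viability was measured by CFU counts taken 1 h and 2 h after addition.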

Candida parapsilosis [15] = test: Antifungal activity against Candida parapsilosis CLIB214 assessed as growth inhibition at 50 uM added after 2 hrs of bacterial growth measured after 2 hrs; format: functional; conditions: Lodderomyces parapsilosis, CLIB214, 2 h
How it was run: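 Overnight YPD culture at 30°C diluted to A600 0.2 in YPD. Farnesol added to 50 μM final at 2, 4, 6 or 8 h of growth (A600 about 0.8 at 4 h, 2.3 at 6 h, 6 at 8 h). Growth compared with methanol controls by A600 or cell counts.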

Candida parapsilosis [16] = test: Effect on GDH2 gene expression in Candida parapsilosis CLIB214 by microarray based transcriptional profiling; format: functional, organism-based; how it was run: as §1
Candida parapsilosis [17] = test: Increase in STP2 gene expression in Candida parapsilosis CLIB214 at 50 uM after 2 hrs by microarray based transcriptional profiling relative to control; format: functional; how it was run: as §2
Candida parapsilosis [18] = test: Decrease in CGD gene ortholog accession number orf19.2328 expression in Candida parapsilosis CLIB214 at 50 uM after 2 hrs by microarray based transcriptional profiling relative to control; format: functional
How it was run: (§4)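 Cells in YPD at 30°C treated with 50 μM farnesol at 4 h, with a methanol control. RNA harvested 2 h later and kept only if 28S/18S ratio was 1.6–2.2 with no degradation. 25 μg total RNA oligo-dT primed and labeled with Cy3/Cy5-dCTP. Labeled cDNA hybridized about 16 h at 42°C to duplicate-spotted 68-mer oligo arrays. Six individual comparisons analyzed statistically.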

Candida parapsilosis [19] = test: Increase in CGD gene ortholog accession number orf19.1953 expression in Candida parapsilosis CLIB214 at 50 uM after 2 hrs by microarray based transcriptional profiling relative to control; format: functional; how it was run: as §1
Candida parapsilosis [20] = test: Increase in PDE2 gene expression in Candida parapsilosis CLIB214 at 50 uM after 2 hrs by microarray based transcriptional profiling relative to control; format: functional; how it was run: as §2
Candida parapsilosis [21] = test: Decrease in AMO2 gene expression in Candida parapsilosis CLIB214 at 50 uM after 2 hrs by microarray based transcriptional profiling relative to control; format: functional; how it was run: as §4
Candida parapsilosis [22] = test: Decrease in CGD gene ortholog accession number orf19.2517 expression in Candida parapsilosis CLIB214 at 50 uM after 2 hrs by microarray based transcriptional profiling relative to control; format: functional; how it was run: as §4
Candida parapsilosis [23] = test: Decrease in GenBank accession number XP_457879.1 expression in Candida parapsilosis CLIB214 at 50 uM after 2 hrs by microarray based transcriptional profiling relative to control; format: functional; how it was run: as §1
Candida parapsilosis [24] = test: Decrease in CGD gene ortholog accession number orf19.3434 expression in Candida parapsilosis CLIB214 at 50 uM after 2 hrs by microarray based transcriptional profiling relative to control; format: functional; how it was run: as §4
Candida parapsilosis [25] = test: Decrease in CGD gene ortholog accession number orf19.5022 expression in Candida parapsilosis CLIB214 at 50 uM after 2 hrs by microarray based transcriptional profiling relative to control; format: functional; how it was run: as §4

CC(C)=CCC/C(C)=C/CC/C(C)=C/CO [FARNESOL]
fold change (FC) (Candida parapsilosis [1]): 2.16 | fold change (FC) (Candida parapsilosis [2]): 2.14 | fold change (FC) (Candida parapsilosis [3]): 2.07 | fold change (FC) (Candida parapsilosis [4]): 1.59 | fold change (FC) (Candida parapsilosis [5]): 2.04 | fold change (FC) (Candida parapsilosis [6]): 2.13 | fold change (FC) (Candida parapsilosis [7]): 1.56 | fold change (FC) (Candida parapsilosis [8]): 2.26 | fold change (FC) (Candida parapsilosis [9]): 1.74 | fold change (FC) (Candida parapsilosis [10]): 1.72 | Activity (Candida parapsilosis [11]): Active | Activity (Candida parapsilosis [12]): Active | Activity (Candida parapsilosis [13]): Active | Activity (Candida parapsilosis [14]): 20% | inhibition at 50 µM (Candida parapsilosis [15]): 68.5% | Activity (Candida parapsilosis [16]): inactive | fold change (FC) (Candida parapsilosis [17]): 1.63 | fold change (FC) (Candida parapsilosis [18]): 1.5 | fold change (FC) (Candida parapsilosis [19]): 1.77 | fold change (FC) (Candida parapsilosis [20]): 1.67 | fold change (FC) (Candida parapsilosis [21]): 1.56 | fold change (FC) (Candida parapsilosis [22]): 1.69 | fold change (FC) (Candida parapsilosis [23]): 1.71 | fold change (FC) (Candida parapsilosis [24]): 1.8 | fold change (FC) (Candida parapsilosis [25]): 1.85
